By IC50 is commonly meant the concentration needed to halve the response being measured.

The structures appear in SMILES notation. A value given as a limit tells only on which side of the number the result lay.

The source of these data is paper PMC9079887 (RSC Advances, 2018).

One assay addresses Cathepsin L (Homo sapiens, UniProt P07711). Nature of the assay: Cathepsin activity assay, z-Phe-Arg-AMC substrate, cathepsin L. The assay is classed as biochemical. To be noted: read-out: IC50 Cathepsin L, pH 5.5, tested under 10 μM. The gist of the method: (§1)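 Cathepsin activity was read fluorimetrically on a microplate reader with z-Phe-Arg-AMC as substrate. Activity data were fitted to a linearized curve, and IC50 was read from that curve.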

The next assay has as its target T1, Cathepsin K (Homo sapiens, UniProt P43235).
T1 sequence (P43235 115-329): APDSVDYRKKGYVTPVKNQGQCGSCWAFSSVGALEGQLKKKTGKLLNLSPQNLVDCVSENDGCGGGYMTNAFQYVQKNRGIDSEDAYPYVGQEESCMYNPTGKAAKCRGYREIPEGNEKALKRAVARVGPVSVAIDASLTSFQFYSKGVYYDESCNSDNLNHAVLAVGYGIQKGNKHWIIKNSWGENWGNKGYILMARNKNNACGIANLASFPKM
Description: Cathepsin activity assay, z-Phe-Arg-AMC substrate, cathepsin K. The format is biochemical. To be noted: read-out: IC50 Cathepsin K, pH 5.5, tested under 10 μM. The method, boiled down:
as §1

In a further assay the test system is pro-MMP-2. The following applies: <50 μmol L^−1; cited from earlier work.
The subject of a further assay is activated form of MMP-2. The following applies: <50 μmol L^−1; cited from earlier work.

Sequence of Cathepsin L (P07711 114-333, species assumed): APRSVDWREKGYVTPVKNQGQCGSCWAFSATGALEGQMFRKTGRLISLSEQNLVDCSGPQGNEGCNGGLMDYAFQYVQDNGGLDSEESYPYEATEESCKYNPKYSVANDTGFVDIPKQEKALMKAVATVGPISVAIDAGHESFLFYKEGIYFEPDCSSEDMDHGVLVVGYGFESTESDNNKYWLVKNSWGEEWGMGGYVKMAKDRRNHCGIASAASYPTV

For `[Cl][Eu]([Cl])[Cl]` [EuCl3·6H2O], the IC50 at Cathepsin L and at Cathepsin K was > 10 µM in each case.

`[Cl-].[Cl-].[Cl-].[Gd+3]` [GdCl36H2O]: the IC50 at Cathepsin L and on Cathepsin K was > 10 µM in each case.

Turning to `O.O.O.O.O.O.O.[Cl-].[Cl-].[Cl-].[La+3]` [LaCl3·7H2O], the “effect on activity and expression of pro-MMP-2” value in the assay with pro-MMP-2 is “inhibits the activity and expression of pro-MMP-2”. For the same compound, in the assay on activated form of MMP-2, the “effect on the activated form of MMP-2” value is reported as “does not suppress the activated form of MMP-2”.

For `[Cl-].[Cl-].[Cl-].[La+3]` [LaCl3·7H2O], the half-inhibitory concentration (IC50) at Cathepsin L and at Cathepsin K was > 10 µM throughout.

Take `[Cl-].[Cl-].[Cl-].[Tb+3]` [TbCl3·6H2O]: the half-maximal inhibitory concentration (IC50) at Cathepsin L and on Cathepsin K was > 10 µM in each case.

Turning to `[Cl][Yb]([Cl])[Cl]` [YbCl3·6H2O], the IC50 on Cathepsin L and on Cathepsin K was > 10 µM each time.
